Bioassay records (PubChem BioAssay)
Insulin prom act: TRM-6 insulin promoter activation; TRM-6 cells (human fetal islet line), insulin promoter eGFP reporter, imaging; plate-scaled: unstimulated 0, stimulated control 100; activation, % at 2 µM; 130,000 compounds, 0.81% hits;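 active means activation at 2 µM above a set limit, confirmed on inspection of the cell images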;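 further: share of cells whose green reporter signal exceeds an intensity cutoff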
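Assay system: TRM-6 human fetal islet cells, insulin promoter–eGFP reporter; Also added: 0.75 µM tamoxifen as reporter inducer; Schedule: 15 h tamoxifen pre-treatment, 48 h compound treatment at 37 °C; Signal: fixed-cell fluorescence microscopy, eGFP plus Hoechst; Read-out: percent activation from GFP-positive cell fraction; Control set: stimulated and unstimulated wells.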
Numbers without * were called inactive. The sample as a whole holds a higher share of hits than the screen did.

SMILES | Insulin prom act
Cc1ccc(C(=O)Nc2ccc3nc(C)sc3c2)s1 | 562*
COc1ccc(C)cc1NC(=O)C(NC(=O)c1cc(OC)c(OC)c(OC)c1)C(C)C (centres undefined) | 433*
COc1cc2c(cc1NC(=O)CCCN1C(=O)CCC1=O)oc1ccccc12 | 506*
C=C(C)Cn1c(-c2ccncc2)n[nH]c1=S | 0
O=S(=O)(Cc1ccccc1Cl)NCc1ccccc1 | 0
O/C(=C\c1ccc2ccccc2n1)c1ccc(O)cc1O | 143
COC(=O)c1cn(NC(=O)c2ccc(OC)c(OC)c2)c(=O)c2ccccc12 | 7
CCC(=O)N(c1ccc(C(=O)O)cc1)c1nc(-c2ccc(OC)cc2)c(C)s1 | -8
O=C(NCc1cccnc1)c1noc2c1CCCC2 | 3
O=C(Nc1ccc(Br)cc1)c1ccco1 | 557*
CC(C)CNC(=O)c1cccc(NC(=O)Cc2ccc(Br)cc2)c1 | 154
C=CCc1cc(C=O)cc(OC)c1OCc1c(Cl)cccc1Cl | 10
Cc1ccc(C(=O)N/N=C/c2ccc([N+](=O)[O-])s2)cc1 | 8
CN(C)c1nc(SCc2ccc(Cl)cc2)nc2c1CCCC2 | 3
CC(C)(C)OC(=O)N[C@@H](Cc1c[nH]c2ccccc12)c1nnc(SCC(N)=O)o1 | 0
CCCN(Cc1cc2cc(C)ccc2[nH]c1=O)C(=O)c1cccc(OC)c1 | 197*
Cc1cc(NC(=O)CCC(=O)N(Cc2cccs2)C(C(=O)NC2CCCC2)c2cccnc2)no1 (centres undefined) | -3
C=CC[C@H]1CC(Cc2ccccc2)=C[C@H](CC=C)N1 | 151
O=C(N/N=C/c1cccnc1)c1ccccc1[N+](=O)[O-] | -3
Cc1oc2ccc(NS(=O)(=O)c3ccccc3)cc2c1C(=O)Nc1ccccc1 | -3
CCCCC(C(=O)O)C(C)CC(=O)NNC(=O)c1ccco1 (centres undefined) | 8
Cc1ccc(-c2cc(-c3nnc(SCC(=O)NC(C)C(C)C)n3N)c3ccccc3n2)cc1 (centres undefined) | 2
COc1ccccc1NS(=O)(=O)c1cccc2cccnc12 | -50
Cc1occc1C(=O)N1CCN(Cc2ccccc2)CC1 | 0
COc1cc(/C=C(/Sc2nnc(-c3ccc(F)cc3)o2)C(=O)O)ccc1OC(F)F | -7
SMILES | Insulin prom act
O=C(c1ccco1)N1CCCN(C(=O)c2ccco2)CC1 | -23
COc1cccc(CNc2ccc([N+](=O)[O-])c(NCC(=O)O)n2)c1 | 0
O=C(COc1ccc(S(=O)(=O)N2CCCC2)cc1Cl)NCc1ccc2c(c1)OCO2 | -5
Cc1ccccc1-n1c(C)nnc1SCc1cc(=O)oc2ccc3ccccc3c12 | 7
Cn1cnnc1SCC(=O)Nc1cc(S(=O)(=O)N2CCCCCC2)ccc1Cl | -5
Cc1nnc(NC(=O)CSc2ncn(-c3ccccc3)n2)s1 | 0
O=C(Nc1ccccc1CC[N+](=O)[O-])N1CCN(c2ccccc2)CC1 | 7
Cc1ccc(NC(=O)CSc2nnc(-c3ccncc3)n2C)cc1S(=O)(=O)N1CCOCC1 | -8
CCc1ccc(S(=O)(=O)NCc2csc(-c3cccnc3)n2)s1 | 857*
CN1c2cccc3cccc(c23)N(C)C1(C)C | 6
COc1cc2c(cc1OC)-c1cc(OCc3ccccc3Cl)nc(=O)n1CC2 | -66
CCCCn1ccnc1C(=O)c1cc(S(=O)(=O)N2CCOCC2)ccc1C | 89*
CC(C)COc1cccc(C(=O)NC(=S)Nc2cccc(NC(=O)c3ccccc3Cl)c2)c1 | 0
CCn1c(SCC(=O)NCc2ccccc2)nnc1-c1cccnc1 | 0
CS(=O)(=O)c1ccc(S(=O)CC(=O)OCc2ccccc2)c([N+](=O)[O-])c1 (centres undefined) | 192
CC(=O)c1ccc(OC(=O)c2cc3ccccc3oc2=O)cc1 | 5
Cc1nc(N2CCN(S(=O)(=O)c3ccccc3)CC2)c2cc(-c3ccccc3)sc2n1 | 81*
CCN(CC)C(=O)CSc1nnc(-c2ccco2)o1 | 500*
Cc1ccc(N2C(=O)/C(=C\c3ccco3)SC2=S)cc1 | -3
O=C(CCCn1c(=O)[nH]c2cc(Cl)ccc2c1=O)NCCCN1CCN(c2ccc(F)cc2)CC1 | 267*
CN(C)c1ccc(C2CC(c3ccccc3)=Nc3nc(-c4ccccc4)cn32)cc1 (centres undefined) | -3
Nn1c(SCC(=O)N2CCOCC2)nnc1-c1ccccc1Cl | 111*
CC(OC(=O)CCc1nc2ccccc2c(=O)[nH]1)C(=O)c1ccc(Br)cc1 (centres undefined) | 0
COc1ccc(N(C(=O)c2ccco2)S(=O)(=O)c2cccs2)cc1 | 165
COc1ccc(OC)c2sc(N(CCN(C)C)C(=O)c3cc(Cl)sc3Cl)nc12 | 283*
SMILES | Insulin prom act
O=C(COC(=O)COc1ccc(Cl)cc1Cl)Nc1cccnc1Cl | 7
CC1(C(=O)Oc2ccccc2)Cc2ccccc2C(=O)O1 (centres undefined) | -7
COc1ccc(S(=O)(=O)Nc2cc3c4c(oc3c3ccccc23)CC(C)(C)CC4=O)cc1 | 87*
Cc1cccc(-c2nsc(SCC(=O)NCC3CCCO3)n2)c1 (centres undefined) | 9
Cc1ccc(OCC(=O)Nc2ccc(N3CCCC3)cc2)cc1C | 163*
Cc1ccnc(NS(=O)(=O)c2ccc(NS(=O)(=O)c3ccccc3)cc2)n1 | 314
COc1cc(/C=C/C(=O)O)ccc1OCc1cnc(Cl)s1 | 0
CCc1ccc(C(=O)COC(=O)c2n[nH]c3ccccc23)cc1 | 0
COc1ccc(C2Nc3ccccc3C(=O)N2Cc2ccco2)cc1COc1ccc(NC(C)=O)cc1 (centres undefined) | 9
O=C(CCN1C(=O)/C(=C/C=C/c2ccccc2)SC1=S)Nc1cccnc1 | -5
COc1ccc(C/C(N)=N/OC(C)=O)cc1OC | 8
Cc1cc(C(=O)CSc2ccc3c(c2)OCCO3)c(C)n1C1CC1 | 0
COc1cc(N2CCCC2)c(OC)cc1/C=C(/C#N)c1ccc(Br)cc1 | 87*
CCOC(=O)C1CN(S(=O)(=O)c2cccc(C(F)(F)F)c2)c2cc(CC(=O)OC)ccc2O1 (centres undefined) | -7
Cc1ccc(/C=N/NC(=O)CCn2nc(C)cc2C)c(C)c1 | 0
CCOc1cc(C(=O)N/N=C/C2CC=CCC2)cc(OCC)c1OCC (centres undefined) | -7
Cc1c(NC(=O)CCCCCN2C(=O)c3ccccc3C2=O)c(=O)n(-c2ccccc2)n1C | -7
CC(C)(C)N(Cc1ccccc1)C(=O)COC(=O)Cn1cnc2ccccc2c1=O | 9
O=C(Cc1c2ccccc2nc2ccccc12)c1ccccc1 | -61
COCCCNC(=O)CN1C(=O)c2ccccc2C1=O | 0
COc1ccc(NC(=O)C2CC(=O)OC23CCOC(C)(C)C3)cc1 (centres undefined) | 3
N/C(COc1ccccc1)=N\NC(=O)c1cccnc1Oc1ccccc1 | -8
COC(=O)[C@@]1(Cc2ccc(OC)cc2)[C@H]2c3cc(C(=O)N4CCCC4)n(CCn4cc([N+](=O)[O-])nc4C)c3C[C@H]2CN1C(=O)c1ccccc1 | -5
N/C(=N\OC(=O)c1ccc(Br)cc1)c1ccccc1 | -3
Fc1ccc(-c2cc(C(F)(F)F)n3ncnc3n2)cc1 | 235*
COC(=O)[C@@H]1CC[C@H](C)[C@@H](c2ccc(C)cc2)N1C(=O)c1ccc(/C=N/OCC[C@@H]2C=C[C@H](OC(C)=O)[C@@H](COC(C)=O)O2)cc1 | 0
